From ChEMBL document CHEMBL1649351, “Synthesis, in vitro antimicrobial and in vivo antitumor evaluation of novel pyrimidoquinolines and its nucleoside derivatives” (Eur J Med Chem, 2011) come the findings set out here.

The subject of data set [1] is HeLa. Briefly: Antitumor activity against human HeLa cells xenografted in Swiss albino mouse assessed as increase mouse life span at 10 ug/kg, ip for 10 days relative to control. The format is functional. Background: Xenograft models place foreign cells or tissue in a host animal.
Data set [2] relates to HepG2. Briefly: Antitumor activity against human HepG2 cells xenografted in Swiss albino mouse assessed as increase of mouse survival at 10 ug/kg, ip for 10 days (reference value: 22 +/- 1.90 day). Format: functional.
Data set [3] deals with HeLa. Briefly: Antitumor activity against human HeLa cells xenografted in Swiss albino mouse assessed as increase of mouse survival at 10 ug/kg, ip for 10 days (reference value: 22 +/- 1.90 day). The format is functional.
The test system of another data set is Escherichia coli. Briefly: Antibacterial activity against Escherichia coli at 50 mg/disk after 24 to 28 hrs by agar disk diffusion method. Format: functional.
A further data set relates to Candida albicans. Briefly: Antifungal activity against Candida albicans at 50 mg/disk after 5 days by agar disk diffusion method. Format: functional. For orientation: A growth-free zone around the sample is the usual read-out of agar diffusion tests.
Data set [4] deals with HepG2. Briefly: Antitumor activity against human HepG2 cells xenografted in Swiss albino mouse assessed as increase mouse life span at 10 ug/kg, ip for 10 days relative to control. Format: functional.
The next data set relates to Nakaseomyces glabratus. Briefly: Antifungal activity against Candida glabrata at 50 mg/disk after 5 days by agar disk diffusion method. The format is functional.
The test system of the next data set is Pseudomonas aeruginosa. Briefly: Antibacterial activity against Pseudomonas aeruginosa at 50 mg/disk after 24 to 28 hrs by agar disk diffusion method. The format is functional.
Another data set has as its system Lactococcus lactis. Briefly: Antibacterial activity against Streptococcus lactis at 50 mg/disk after 24 to 28 hrs by agar disk diffusion method. The format is functional.
The subject of another data set is Bacillus subtilis. Briefly: Antibacterial activity against Bacillus subtilis at 50 mg/disk after 24 to 28 hrs by agar disk diffusion method. The format is functional.
Data set [5] deals with Mus musculus. Briefly: Acute toxicity in human HeLa cells xenografted ip dosed Swiss albino mouse assessed as mortality measured up to 2 weeks. The format is organism-based. Conditions: in vivo, 336 h. An outline of the steps: (§1)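 Adult Swiss albino mice were fasted 12 h and randomised into groups of 10. Each group got one i.p. dose from a graded series, given at 1 ml/kg body weight; controls got vehicle alone. Food and water were returned right after dosing. Mortality was followed for up to two weeks, and LD50 was taken as the dose giving 50% mortality.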

Data set [6] deals with Mus musculus. Briefly: Acute toxicity in human HepG2 cells xenografted ip dosed Swiss albino mouse assessed as mortality measured up to 2 weeks. Format: organism-based. To be noted: in vivo, 336 h. A digest of the protocol:
as §1

As for `CC1(C)CC(=O)C2=C(C1)Nc1nc(N/N=C\c3ccc(Cl)cc3)[nH]c(=O)c1C2c1ccc([N+](=O)[O-])cc1` (configuration not stated), the Activity worked out at 50% with HeLa [1] and 53% in the data set on HepG2 [4]. Besides, the figures for the Survival with HepG2 [2] and in the data set on HeLa [3] were 37 days and 32 days, respectively. The “diameter of the inhibition zone (DIZ)” value in the data set with Escherichia coli is on record as 18 mm; in the data set on Candida albicans, 7 mm; in the data set with Nakaseomyces glabratus, 6 mm; in the data set on Pseudomonas aeruginosa it was 17 mm; in the data set on Lactococcus lactis it was 17 mm; in the data set on Bacillus subtilis, 16 mm. The LD50 in the data set on Mus musculus [5] was 0.09 mg/kg; in the data set on Mus musculus [6], 0.096 mg/kg.

For the molecule `CSc1nc2c(c(=O)n1C)C(c1ccc([N+](=O)[O-])cc1)C1=C(CC(C)(C)CC1Cl)N2` (configuration not stated), the figures for the Activity in the data set on HeLa [1] and in the data set with HepG2 [4] were 45% and 48%, respectively. For the same molecule, the results for the Survival with HepG2 [2] and with HeLa [3] were 33 days and 31 days, respectively. Further, the “diameter of the inhibition zone (DIZ)” value in the data set on Escherichia coli stood at 15 mm; in the data set on Candida albicans, 10 mm; in the data set on Nakaseomyces glabratus it was 9 mm; with Pseudomonas aeruginosa, 14 mm; in the data set with Lactococcus lactis, 13 mm; in the data set on Bacillus subtilis, 14 mm. Moreover, the LD50 in the data set on Mus musculus [5] amounted to 0.103 mg/kg; in the data set with Mus musculus [6], 0.1 mg/kg.

Consider `CC1(C)CC(=O)C2=C(C1)Nc1nc3[nH]nc(-c4ccc(Cl)cc4)n3c(=O)c1C2c1ccc([N+](=O)[O-])cc1` (configuration not stated), for which the Activity with HeLa [1] is reported as 57%; with HepG2 [4], 51%. In addition, the Survival in the data set with HepG2 [2] worked out at 36 days; in the data set on HeLa [3] it was 34 days. For the same molecule, the “diameter of the inhibition zone (DIZ)” value is 18 mm in the data set on Escherichia coli; 9 mm in the data set with Candida albicans; 7 mm with Nakaseomyces glabratus; 17 mm with Pseudomonas aeruginosa; 15 mm in the data set with Lactococcus lactis; 18 mm in the data set with Bacillus subtilis. For the same molecule, the LD50 turned out to be 0.089 mg/kg in the data set with Mus musculus [5] and 0.095 mg/kg in the data set on Mus musculus [6].

Take `CC1(C)CC(=O)C2=C(C1)Nc1nc(Nn3c(=O)c4cc5c(=O)n(Nc6nc7c(c(=O)[nH]6)C(c6ccc([N+](=O)[O-])cc6)C6=C(CC(C)(C)CC6=O)N7)c(=O)c5cc4c3=O)[nH]c(=O)c1C2c1ccc([N+](=O)[O-])cc1` (configuration not stated): the Activity in the data set on HeLa [1] worked out at 53%; in the data set on HepG2 [4], 58%. The Survival was 38 days with HepG2 [2] and 29 days with HeLa [3]. In addition, the “diameter of the inhibition zone (DIZ)” value in the data set with Escherichia coli was 23 mm; with Candida albicans, 13 mm; in the data set on Nakaseomyces glabratus it was 12 mm; in the data set with Pseudomonas aeruginosa, 22 mm; in the data set with Lactococcus lactis, 25 mm; in the data set on Bacillus subtilis it was 22 mm. The LD50 with Mus musculus [5] and in the data set on Mus musculus [6] was 0.099 mg/kg throughout.

With `CC1(C)CC(=O)C2=C(C1)Nc1nc(N)[nH]c(=O)c1C2c1ccc([N+](=O)[O-])cc1` (configuration not stated), the Activity in the data set with HeLa [1] is reported as 50%; with HepG2 [4], 49%. Further, the Survival in the data set on HepG2 [2] was found to be 35 days; in the data set with HeLa [3], 31 days. Also, the “diameter of the inhibition zone (DIZ)” value stood at 27 mm in the data set on Escherichia coli; 9 mm in the data set with Candida albicans; 9 mm in the data set with Nakaseomyces glabratus; 23 mm in the data set with Pseudomonas aeruginosa; 20 mm in the data set on Lactococcus lactis; 25 mm in the data set with Bacillus subtilis. For the same molecule, the LD50 in the data set with Mus musculus [5] is 0.09 mg/kg; with Mus musculus [6], 0.095 mg/kg.

Consider `Cc1cn2c(=O)c3c(nc2n1N)NC1=C(C(=O)CC(C)(C)C1)C3c1ccc([N+](=O)[O-])cc1` (configuration not stated), for which the values for the Activity with HeLa [1] and in the data set with HepG2 [4] were 51% and 56%, respectively. Moreover, the Survival came out at 37 days with HepG2 [2] and 34 days in the data set with HeLa [3]. Further, the “diameter of the inhibition zone (DIZ)” value with Escherichia coli was found to be 24 mm; with Candida albicans it was 9 mm; in the data set on Nakaseomyces glabratus it was 10 mm; with Pseudomonas aeruginosa, 23 mm; in the data set on Lactococcus lactis, 22 mm; in the data set with Bacillus subtilis, 19 mm. The LD50 with Mus musculus [5] was 0.09 mg/kg; in the data set on Mus musculus [6], 0.093 mg/kg.

What is called LD50 is the dose at which mortality reaches 50%.
